Results of several laboratories.
Target: Megakaryocyte-associated tyrosine-protein kinase (MATK, Homo sapiens, UniProt P42679)
Sequence (P42679 1-507, as in one of the studies): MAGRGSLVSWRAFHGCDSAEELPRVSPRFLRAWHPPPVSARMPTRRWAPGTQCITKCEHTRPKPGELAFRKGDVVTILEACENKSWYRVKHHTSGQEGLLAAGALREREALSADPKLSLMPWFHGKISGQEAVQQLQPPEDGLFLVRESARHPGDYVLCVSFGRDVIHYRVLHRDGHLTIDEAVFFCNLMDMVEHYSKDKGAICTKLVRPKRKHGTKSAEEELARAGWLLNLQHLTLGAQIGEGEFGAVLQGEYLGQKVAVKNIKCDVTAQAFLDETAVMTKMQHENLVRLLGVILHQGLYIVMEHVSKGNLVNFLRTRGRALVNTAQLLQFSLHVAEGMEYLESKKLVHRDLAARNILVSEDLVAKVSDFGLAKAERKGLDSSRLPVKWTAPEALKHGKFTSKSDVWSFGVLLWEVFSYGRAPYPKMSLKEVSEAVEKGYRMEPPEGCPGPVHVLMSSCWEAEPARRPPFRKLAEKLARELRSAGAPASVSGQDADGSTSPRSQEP

Compound	effect on	action	technique	tested at	quantity	result
CN(C)C(=O)Cn1cc(-c2nc([C@@](C)(c3ccc(-c4cnc(N)nc4)cc3)C3CC3)no2)cn1	cell-free assay		competition with immobilised ligand	1 µM	remaining binding	77%
O=C1NC(=O)c2cc(Nc3ccc(F)cc3)c(Nc3ccc(F)cc3)cc21	cell-free assay			0.5 µM	remaining signal	93.5%
CC(C)(O)[C@H]1CC[C@H](Nc2ccc3ncc(-c4cccc(C(F)(F)F)c4)n3n2)CC1	enzyme activity	inhibitor		1 µM	remaining activity	102%
N#CCCc1ccc2c(c1)-c1[nH]c3ccc([N+](=O)[O-])cc3c1CC(=O)N2	cell-free assay			0.5 µM	remaining signal	101%
CC(C)(C)c1nc2c(s1)c1nc(N)ncc1c1ccc(NS(=O)(=O)c3c(F)cccc3F)c(F)c12	enzyme activity	inhibitor	radiometric	1 µM	remaining activity	101%
Cc1cnn2ncc(-c3ccnc(N(C)C)n3)c2c1	binding			1 µM	remaining binding	100%
CNC(=O)c1ccc(Nc2ncc(C(F)(F)F)c(NCc3nccnc3N(C)S(C)(=O)=O)n2)cc1	cell-free assay		competition with immobilised ligand	0.1 µM	remaining binding	37%
O=C(Nc1cnn(-c2csc(C(=O)NC3COC3)c2)c1)Nc1c(F)cccc1Cl	enzyme activity	inhibitor		5 µM	remaining activity	100%
CN(C(=O)c1ccccc1)c1cc(N(C)c2ccc3c(c2)CCc2ccc(C(=O)NCCN4CCOCC4)cc2C3=O)ccc1F	cell-free assay		competition with immobilised ligand	1 µM	remaining binding	84%
c1nc2c(Nc3ccc4c(c3)OCCO4)nc(Nc3ccc4c(c3)OCCO4)nc2[nH]1	enzyme activity	inhibitor		10 µM	activity vs control	49%
O=C(O)[C@@H]1[C@@H](Cn2nnc3ccccc3c2=O)CC[C@H]1C(=O)c1ccc(OCCC2CCOCC2)cc1	cell-free assay		competition with immobilised ligand	1 µM	remaining binding	95%
COc1cc2ncnc(Nc3ccc(Oc4ccccc4)cc3C)c2cc1OC	enzyme activity	inhibitor		1 µM	inhibition	0%
